Activity calls are given as the source filed them.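 How the source made its calls: active means mean EC50 at or below 20 µM; inactive means the rest.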
Molecular target: CHO-XBP1 luciferase reporter, IRE1-XBP1 activation, luminescence
Assay: activators of IRE1-XBP1 adaptive UPR arm, SAR follow-up, counter-screen for apoptotic UPR arm activator project, CHO-XBP1 cells, luminescence, set 3 (AID 602416)
Outline: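 Assay system: CHO cells stably expressing XBP1 luciferase reporter, IRE1-XBP1 arm / Probe or stimulus: no tunicamycin stimulus in compound wells / Compound dosing: dose series, DMSO ≤1% final / Schedule: compound exposure 6 h at 37 °C / Measured by: Steady-Glo luminescence / Control set: tunicamycin 10 µg/mL high control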

Row | EC50 | SMILES
1 | > 80 µM (inactive) | CC1(C)CCN(S(=O)(=O)c2ccc(NC(=O)c3ccc([N+](=O)[O-])o3)cc2)CC1
2 | > 80 µM (inactive) | CC(C)(C)C1CCN(S(=O)(=O)c2ccc(NC(=O)c3ccc([N+](=O)[O-])o3)cc2)CC1
3 | > 80 µM (inactive) | O=C(Nc1ccc(S(=O)(=O)N2CCC(F)CC2)cc1)c1ccc([N+](=O)[O-])o1
4 | > 80 µM (inactive) | CC1CCN(S(=O)(=O)c2ccc(NC(=O)c3ccc([N+](=O)[O-])o3)cc2)CC1
5 | > 80 µM (inactive) | O=C(Nc1ccc(S(=O)(=O)N2CCCCC2)cc1)c1ccc([N+](=O)[O-])o1
6 | > 80 µM (inactive) | O=C(Nc1ccc(S(=O)(=O)N2CCC(Cl)CC2)cc1)c1ccc([N+](=O)[O-])o1
